Series [1] has as its system DNA. As to the kind of experiment: Binding affinity to Escherichia coli pBR322 DNA assessed as transition of local to global DNA at 2:1 to 3:1 compound to DNA ratio by atomic force microscopic analysis. Type of series: nucleic-acid assay. The procedure, abridged: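 Supercoiled pBR322 plasmid treated with compound at [compound]:[DNA bp] ratios of 0.5:1, 1:1, 1.5:1, 2:1 and 3:1. Imaged by atomic force microscopy, with DNA height measured and compared against untreated plasmid.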

The subject of series [2] is Staphylococcus aureus. As to the kind of experiment: Disruption of cell membrane in Staphylococcus aureus assessed as accumulation of propidium iodide negative cells at 5 uM by flow cytometric analysis (reference value: 98.2%). The format is functional.
The test system of series [3] is Staphylococcus aureus. As to the kind of experiment: Induction of DNA breaks in Staphylococcus aureus at 3.5 uM by TUNEL staining based confocal laser scanning fluorescence microscopic analysis. Type of series: functional, organism-based. The method, boiled down:
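S. aureus treated with 3.5 µM or 0.5% DMSO; pelleted, fixed in 16% paraformaldehyde 30 min at 4°C, permeabilised with 0.2% Triton X-100 plus lysostaphin 0.05 mg/mL; TdT tailing with fluorescent nucleotides 60 min at 37°C, stopped with 2X SSC; confocal imaging with fluorescein filter.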

The subject of series [4] is DNA. As to the kind of experiment: Inhibition of ethidium bromide binding to Staphylococcus aureus DNA at pH 6 to 8 by fluorescence assay. The format is nucleic-acid assay. The procedure, abridged:
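S. aureus genomic DNA (10 µM) with EtBr (5 µM) in 10 mM NaP pH 7, 10 mM NaCl and 1% DMSO, at 25 and 37 °C. Titrated with compound from 2.5 to 100 µM. Excitation 480 nm, emission scanned 520–700 nm, corrected for inner filter. Stern–Volmer analysis, triplicates. Variants: pH 6–8, or NaCl raised to 50 and 200 mM.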

Series [5] concerns Poly(dA-dT)oligonucleotide. As to the kind of experiment: Binding affinity to poly(dA-dT) DNA (unknown origin) assessed as appearance of induced CD up to 6:1 compound to DNA ratio by circular dichroism method. Type of series: nucleic-acid assay. The method, boiled down: (§1)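 Poly(dA-dT)·poly(dA-dT) or poly(dG-dC)·poly(dG-dC) held at 10 µM. Titrated with compound from 20 to 60 µM and followed by circular dichroism for change in the B-DNA band and appearance of induced CD.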
In general terms: Circular dichroism is the unequal absorption of left and right circularly polarised light.

Series [6] concerns Staphylococcus aureus. As to the kind of experiment: Induction of morphological changes in Staphylococcus aureus assessed as unchanged population at 3.5 uM measured after 2 hrs by flow cytometric analysis (reference value: 90.4%). Type of series: functional. For orientation: In flow cytometry, cells or beads pass a laser one at a time.
The subject of series [7] is Staphylococcus aureus. As to the kind of experiment: Induction of morphological changes in Staphylococcus aureus assessed as unchanged population at 7.5 uM measured after 2 hrs by flow cytometric analysis (reference value: 90.4%). Type of series: functional.
The test system of the next series is Calf thymus DNA. As to the kind of experiment: Binding affinity to calf thymus DNA assessed as appearance of induced CD at […] by circular dichroism method. Type of series: nucleic-acid assay. As to conditions: Bos taurus.
Series [8] relates to DNA. As to the kind of experiment: Binding affinity to Staphylococcus aureus DNA assessed as appearance of induced CD up to 60 uM by circular dichroism method. Type of series: nucleic-acid assay. The procedure, abridged: (§2)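 Genomic DNA isolated from overnight cultures of each strain. Titrated with compound from 15 to 60 µM in a 10 mm quartz cuvette. CD spectra recorded from 230 to 500 nm at 100 nm/min; ellipticity followed at 320 nm.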

The subject of series [9] is DNA. As to the kind of experiment: Inhibition of ethidium bromide binding to Staphylococcus aureus DNA by fluorescence assay. Type of series: nucleic-acid assay. The method, boiled down:
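Fluorescence intercalator displacement: S. aureus genomic DNA 10 µM plus EtBr 5 µM in 10 mM NaP pH 7, 10 mM NaCl, 1% DMSO, at 25 and 37 °C; titrated with 2.5–100 µM compound. Excitation 480 nm, emission 520–700 nm, inner-filter corrected, triplicates; Stern–Volmer analysis, F0/F = 1 + Ksv[Q].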

Series [10] deals with Staphylococcus aureus. As to the kind of experiment: Induction of DNA fragmentation in Staphylococcus aureus at 3.5 uM by EtBr staining based confocal laser scanning fluorescence microscopic analysis. Type of series: functional, organism-based.
Series [11] concerns Staphylococcus epidermidis. As to the kind of experiment: Antibacterial activity against Staphylococcus epidermidis MTCC3615 by broth microdilution assay. Type of series: functional. The method, boiled down: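 Broth microdilution per CLSI; 5×10^5 cfu/mL bacteria in LB broth; compounds from DMSO stocks, final DMSO under 0.6%, with DMSO control. Plates incubated at the strain's recommended growth temperature and time; growth read as OD600.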
(Broth dilution looks for growth in wells or tubes with falling amounts of substance.)

Series [12] concerns Staphylococcus aureus. As to the kind of experiment: Disruption of preformed biofilm in Staphylococcus aureus at MIC measured after 12 hrs by crystal violet staining based light microscopic analysis. The format is functional, organism-based. The procedure, abridged: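 Planktonic cells washed off; 1% crystal violet 10 min, solubilised in 30% acetic acid, A550 read; wells also imaged at 20X by light microscopy.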

Series [13] has as its system Pseudarthrobacter chlorophenolicus. As to the kind of experiment: Binding affinity to Arthrobacter chlorophenolicus DNA assessed as change in B-DNA structure by circular dichroism method. The method, boiled down: as §2
Series [14] deals with Staphylococcus aureus. As to the kind of experiment: Induction of morphological changes in Staphylococcus aureus at 3.5 uM measured after 6 hrs by acridine orange dye based confocal laser scanning fluorescence microscopic analysis. The format is functional, organism-based. The method, boiled down:
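S. aureus with 3.5 µM for 6 h at 37°C; fixed in paraformaldehyde, permeabilised with 0.2% Triton X-100 and lysostaphin 0.05 mg/mL; stained with acridine orange 3 µM for 5 min at 37°C; confocal imaging at 60X.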

The subject of series [15] is Pseudarthrobacter chlorophenolicus. As to the kind of experiment: Binding affinity to Arthrobacter chlorophenolicus DNA assessed as appearance of induced CD up to 60 uM by circular dichroism method. The method, boiled down: as §2
The subject of series [16] is Staphylococcus aureus. As to the kind of experiment: Disruption of cell membrane in Staphylococcus aureus assessed as accumulation of propidium iodide positive cells at 5 uM by flow cytometric analysis (reference value: 1.7%). The format is functional.
In series [17] the test system is DNA. As to the kind of experiment: Binding affinity to Staphylococcus aureus DNA assessed as induction of structural changes by EtBr staining based agarose gel shift assay. Type of series: nucleic-acid assay. The procedure, abridged:
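S. aureus genomic DNA incubated with compound at stated [compound]:[DNA bp] ratios, 16 h at 37 °C, in NaP buffer pH 7 with 10 mM NaCl. Run on agarose gel, stained with EtBr (1 µg/mL) and classed as supercoiled, structurally altered or condensed.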

Series [18] has as its system HEK293. As to the kind of experiment: Induction of DNA damage in HEK293 cells at 15 uM by TUNEL staining based confocal laser scanning fluorescence microscopic analysis. Type of series: cell-based. The note with it: human, hek293, 15 µM. The procedure, abridged: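 TUNEL in HEK 293 cells treated with 15 µM or 0.5% DMSO control; TdT incorporation of fluorescent nucleotides at strand-break 3′-OH ends, confocal imaging at 60X.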

For series [19], the system named is HEK293. As to the kind of experiment: Induction of morphological changes in HEK293 cells at 5 uM by propidium iodide staining based assay. The format is cell-based. As to conditions: human, hek293, 5 µM.
Series [20] has as its system Staphylococcus aureus. As to the kind of experiment: Induction of morphological changes in Staphylococcus aureus assessed as unchanged population at 5 uM measured after 2 hrs by flow cytometric analysis (reference value: 90.4%). The format is functional.
Series [21] concerns Poly(dG-dC)oligonucleotide. As to the kind of experiment: Binding affinity to poly(dG-dC) DNA (unknown origin) assessed as appearance of induced CD by circular dichroism method. The format is nucleic-acid assay. The procedure, abridged:
as §1

For series [22], the system named is Staphylococcus aureus. As to the kind of experiment: Inhibition of DNA synthesis in Staphylococcus aureus assessed as reduction in [3H]-thymidine incorporation at 3.5 to 5 uM measured after 30 mins by scintillation counting analysis. Type of series: functional, organism-based. The procedure, abridged:
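Log-phase S. aureus (10^5–10^6 CFU/mL) incubated with 3.5 or 5 µM, then pulsed 30 min with 3H-thymidine (1 µCi/well); cells harvested and counted by liquid scintillation. 5-fluorouracil (2 µM) as positive control.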

The test system of series [23] is Staphylococcus aureus. As to the kind of experiment: Induction of morphological changes in Staphylococcus aureus assessed as change in microbe length at 3.5 uM by atomic force microscopic analysis (reference value: 1.37 +/- 0.09 micrometer). The format is functional.

Broadly, the MIC is the smallest concentration in the dilution series that meets the test's criterion for growth inhibition. Read a high MIC as weaker potency.

The structures appear in SMILES notation. In brackets after ≈: the same amount, converted by molar mass. Activity calls are given as the source filed them.

On to `CN(C)CCCNc1nc2cc([N+](=O)[O-])ccc2nc1NCc1ccc(C(F)(F)F)cc1`, for which the outcome in the series on DNA [1], with Staphylococcus aureus [3], with DNA [8], with Staphylococcus aureus [10], in the series with Staphylococcus aureus [12] and in the series on Staphylococcus aureus [14] was Active. In [15], the result was Active. Further, the Activity in the series with Staphylococcus aureus [2] was 79%; in the series with Staphylococcus aureus [6], 86.3%; in the series with Staphylococcus aureus [7], 81%; with Calf thymus DNA, “Dose-dependent effect”; in series [13] it was “Dose-dependent effect”; in the series with Staphylococcus aureus [16] it was 20.4%. Further, the Activity entry with DNA [17] was “Dose-dependent effect”; in the series with HEK293 [18], “Toxic”; with HEK293 [19] it was “Non-Toxic”; in the series on Staphylococcus aureus [20], 82.4%; in [21], “Dose-dependent effect”; with Staphylococcus aureus [23], 2.3 um. The inhibition entry with DNA [4] and with Staphylococcus aureus [22] was “Active” in each case. Also, the outcome in series [5] was inactive. Besides, the inhibition entry with DNA [9] was “Dose-dependent effect”. In addition, in series [11], the MIC came to 2.24 µg/mL (≈ 4.99 µM).

The values are drawn from ChEMBL document CHEMBL4373710, “DNA Structural Alteration Leading to Antibacterial Properties of 6-Nitroquinoxaline Derivatives” (J Med Chem, 2019).
